Screening data (PubChem BioAssay)
The list is not random: actives were taken first. Their share in the collection is about 0.95%.
CSN inh: blocks human CSN-mediated cullin deneddylation. Q92905. Purified CSN, SCF-Nedd8-OG deneddylation, fluorescence polarization. inhibition, % at 12.5 µM. actives 0.38% (n = 360,000);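 active = pattern-corrected inhibition above about 35%, with an unprinted fluorescence ratio check between 0.5 and 1.5, limit read from the data, passing the limit was not always enough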;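 also: 0% = enzyme with substrate and 100% = substrate without enzyme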
Target sequence (Q92905 whole entry, looked up, one chain of several): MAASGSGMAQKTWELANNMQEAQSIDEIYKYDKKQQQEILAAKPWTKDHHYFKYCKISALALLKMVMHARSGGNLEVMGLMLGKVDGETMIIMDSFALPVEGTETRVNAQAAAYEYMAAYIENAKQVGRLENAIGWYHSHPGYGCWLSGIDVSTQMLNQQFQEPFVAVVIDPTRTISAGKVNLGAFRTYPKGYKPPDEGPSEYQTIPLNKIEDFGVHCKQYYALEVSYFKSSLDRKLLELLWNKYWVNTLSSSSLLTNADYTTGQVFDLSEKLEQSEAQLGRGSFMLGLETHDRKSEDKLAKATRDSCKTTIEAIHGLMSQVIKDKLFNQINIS
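Test system: Human Csn5 produced in HEK293T cells | Compound: 12.5 µM single point | Times: 90 min, room temperature | Signal: Fluorescence polarization readout | Read-out basis: % inhibition of substrate cleavage by Csn5 | Controls: no-enzyme wells high, enzyme-with-substrate wells low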
ASAP1 GAP inh: inhibitors of human ASAP1 ArfGAP activity | Q9ULH1 | ASAP1-stimulated ARF1 GTP hydrolysis, GDP FP detection | inhibition, % at 16.5 µM | actives 0.19% (n = 360,000) | AID 624377; in the data active = inhibition above about 25%;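 also: 0% = vehicle with enzyme and substrate and 100% = no enzyme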
ARFGAP1 inhibitor: inhibits rat ARF GTPase activating protein 1 | Q62848 | Arfgap1-stimulated ARF1 GTP hydrolysis, GDP FP detection | inhibition, % at 16.5 µM | actives 0.26% (n = 360,000);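 active = inhibition above a per-plate limit, mean inhibition of low control wells plus 3 SD, cut at about 25% in these data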;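 also: 0% = DMSO wells with enzyme and 100% = wells lacking Arfgap1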
Target sequence (Q62848 1-136 limits assumed): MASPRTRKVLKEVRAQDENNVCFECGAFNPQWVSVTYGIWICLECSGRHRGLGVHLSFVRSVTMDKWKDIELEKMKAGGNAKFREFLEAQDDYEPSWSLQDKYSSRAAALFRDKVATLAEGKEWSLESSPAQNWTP
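Material: rat Arfgap1 GAP domain (His6, aa 1-136), purified enzyme. Also added: human ARF1(Δ1-17)-GTP substrate. Compound dosing: 16.5 µM single point, 1.26% DMSO. Timing: enzyme reaction 120 min at 25 °C after 20 min preincubation. Signal: GDP detection by fluorescence polarization. Read-out basis: percent inhibition of GAP-stimulated GDP formation, scaled between DMSO and no-Arfgap1 medians.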
HNF4A DNA FP: change in binding of human HNF4 alpha to DNA; P41235; HNF4a-FITC DNA binding, fluorescence polarization, 1 h; activity change, % at 10 µM; actives 0.3% (n = 360,000); AID 1224865; in the data active = activity change above about 30%, passing the limit was not always enough
Numbers without * were called inactive; . = no result shown.

SMILES	CSN inh	ASAP1 GAP inh	ARFGAP1 inhibitor	HNF4A DNA FP
CCOC(=O)c1ccc(-n2c(CCC(=O)O)ccc2-c2ccc(F)cc2)cc1	42*	-6	5	2
O=C(N/N=C/c1ccncc1)c1ccc(NC(=O)c2cccc(Cl)c2)cc1	78*	19	-7	31
CCc1ccccc1OCC(=O)Nc1ccc(N2CCCC2)cc1C	20	-6	10	52*
CN(C)C(=O)N1CCN(C(=O)[C@H](CCc2ccccc2)NC(=O)[C@H]2O[C@@H](n3cnc4c(N)ncnc43)[C@H](O)[C@@H]2O)CC1	.	-5	1	.
O=S(=O)(c1cnc[nH]1)N1CCc2ccccc21	73*	1	-1	103
O=C(Nc1ccc(OCC(F)(F)C(F)F)c(C(F)(F)F)c1)c1ccc(Cl)cc1	-4	1	10	3
O=C(O)c1cccc(CSc2ncn[nH]2)c1	3	-3	1	-2
CCOC(=O)c1c(Nc2ccc(Cl)cc2)sc(/C=C2\C=Nc3ccccc32)c1O	18	-5	5	45*
CSc1nc(N(C)CCO)c2sc3nc(-c4ccco4)c4c(c3c2n1)CCC4	15	.	.	-17
CCc1ccc(CN(Cc2cccnc2)C(=O)/C=C/c2ccc(OC)cc2)cc1	26	-9	14	60*
COc1cc2c(c(O)c1OC)C1Cc3ccc(OC)c(OC)c3CN1CC2 (stereo not drawn)	4	7	9	0
CC(=O)N1CCN(c2ccc(N3CCN(C(C)=O)[C@H](C)C3)c(C)c2)[C@@H](C)C1	.	4	7	.
NC(=O)c1c(NC(=O)c2c(F)cccc2F)sc2c1CCN(Cc1ccccc1)C2	13	-7	-9	6
CNC(=S)NNC(=O)CNc1ccc(C)c(Cl)c1	-3	1	1	53*
O=C1c2ccccc2NC(c2cccc(Cl)c2)N1N=C1CCCCCC1 (stereo not drawn)	57*	-13	-7	-3
CCc1cc2c(nc1CC)CCCN2S(=O)(=O)c1ccc(OC)cc1	.	-5	-9	.
CCc1ccc(/C=N/N2CCN(c3ccccn3)CC2)cc1	1	-11	0	61*
Cc1ccc(N2NC(=O)/C(=C/c3ccc(-c4ccc(Cl)c(C(=O)O)c4)o3)C2=O)cc1	15	3	11	-5
Oc1ccc(/C=N/Nc2cc(N3CCCC3)nc(N3CCCC3)n2)cc1	1	13	28*	6
C=CCN(CC=C)CC(=O)Nn1c(C)ccc1C	5	-13	-9	-6
COC(=O)c1ccc(=O)n(CC(=O)c2ccc(Cl)cc2)c1	-3	-11	11	1
CCOc1ccc(S(=O)(=O)Nc2nc3ccccc3nc2-n2ccc(=NC(=O)c3cccs3)cc2)cc1	46*	7	12	28
CCN1CCc2c(sc(NC(=S)NC(=O)c3ccccc3)c2C#N)C1	48*	5	11	9
COc1cc2cc(Oc3ccc4ccc(=O)oc4c3)c(=O)oc2cc1OC1OC(COC(=O)CC(C)(O)CC(=O)O)C(O)C(O)C1O (stereo not drawn)	9	-13	4	-5
CC1=C(C(=O)N2CCCCCC2)CC(CC(=O)NC2CCCCC2)C(=O)N1Cc1ccc(F)cc1 (stereo not drawn)	-2	1	11	0
SMILES	CSN inh	ASAP1 GAP inh	ARFGAP1 inhibitor	HNF4A DNA FP
CC(O)(c1cccnc1)c1nc(-c2cccc3cccnc23)cs1 (stereo not drawn)	5	-7	4	3
CCN(CC)S(=O)(=O)c1ccc(N2CCOCC2)c(NC(=O)COc2ccccc2C#N)c1	-9	37*	9	-1
COC(=O)C1=C(C)N(C)C(=NCc2ccc(C(F)(F)F)cc2)NC1c1ccc(Cl)cc1 (stereo not drawn)	.	-1	5	.
COc1ccccc1S(=O)(=O)N(C)C[C@H]1OCc2cnnn2CCCC(=O)N([C@H](C)CO)C[C@@H]1C	-4	-14	-6	0
Cn1c2ccccc2c(=O)c2c(=O)n(C3CCCCCC3)c(C3CCCCC3)nc21	-5	-10	-8	67*
COc1ccc(NC(=O)C[C@H]2C(=O)N(c3ccc(Br)cc3)C[C@@H]2c2ccc(OC)cc2)cc1	4	0	0	4
Cc1ccc(NC(=O)C2(C)CCN2C(=O)Cc2ccc(C(C)C)cc2)cc1 (stereo not drawn)	-2	-4	-3	-4
CCCCCCCCCCCCCCCC[n+]1ccc(/C=N/O)cc1	5	2	-1	40*
CCOc1cc(/C=C2/C(=N)N3C(=NC2=O)SN=C3S(=O)(=O)C(C)C)ccc1OC(=O)c1ccco1	28	6	-8	39*
COc1ccc(C)cc1N(CC(=O)N1CCCCCC1)S(C)(=O)=O	3	0	3	0
COCCOC(=O)/C(=C/c1ccc(OC(=O)c2ccccc2)cc1)C(C)=O	3	.	.	0
CNS(=O)(=O)c1cccc(C(=O)OCC(=O)c2ccc3[nH]c(=O)[nH]c3c2)c1	54*	16	10	5
Cc1c(C(=O)NCc2cccc([N+](=O)[O-])c2)sc(=O)n1Cc1ccc(C(C)C)cc1	-3	5	7	2
COC(=O)C1(NC(=O)NC2CCCCC2)CCCCC1	-1	-10	7	-3
O=C(Nc1cccnc1Cl)c1ccc(Cl)c([N+](=O)[O-])c1	-2	-8	7	-1
COc1ccc(-c2n[nH]c(=S)n2-c2ccc(C)cc2C)cc1	1	-3	10	36*
C=CCn1c(SCC(=O)N(CC)C2CCS(=O)(=O)C2)nc2scc(-c3ccccc3)c2c1=O (stereo not drawn)	3	2	6	0
COCCC(=O)NNS(=O)(=O)c1ccc(Cl)cc1	3	5	-4	-4
O=C(CCN1C(=O)/C(=C/c2cccs2)SC1=S)Nc1ccccn1	14	8	-8	33*
COP(=O)(OC)c1nc(-c2cccc3ccccc23)oc1NCc1ccccc1	85*	-1	-5	-3
COC(=O)c1ccc(NC(=O)Nc2ccc(F)cc2)cc1	0	3	17	-2
Cn1cccc1/C=C1\SC(=O)N(c2ccccc2)C1=O	43*	-12	3	3
O=C(NCc1ccco1)c1cccc2c1C(=O)c1ccc(N3CCCC3)cc1S2(=O)=O	16	5	1	52*
CCOC(=O)c1cc(-c2ccccc2)sc1NC(=O)C(C)N1C(=O)NC(C)(c2ccc(Cl)cc2)C1=O (stereo not drawn)	6	4	12	51*
COc1cc2nc(N3CCNCC3)nc(N)c2cc1OC	116*	6	2	53
SMILES	CSN inh	ASAP1 GAP inh	ARFGAP1 inhibitor	HNF4A DNA FP
Cc1ccc2nc(NC(=O)c3ccc(-c4nc5ccccc5s4)s3)sc2c1	52*	0	-5	69*
C[C@H](c1ccccc1)N1C[C@@H](COCc2ccccc2)Oc2cccc(Oc3ccccc3)c2S1(=O)=O	.	4	1	.
COc1ccc2[nH]c3c(=O)n(/N=C/c4ccc(OC)c(CN5CCCC5)c4)c(C)nc3c2c1	63*	-2	4	7
Cc1ccc([N+](=O)[O-])cc1NC(=O)c1cccnc1	-1	-3	10	-1
CC(C)NC(=O)NC(=O)COC(=O)c1ccc(S(=O)(=O)Nc2ccccc2)cc1	-3	12	4	-3
COc1cccc(/C=C2\SC(=S)N(C(Cc3ccccc3)C(=O)O)C2=O)c1 (stereo not drawn)	-1	-4	-10	54*
Cc1ccc2oc(=O)c(/C=C(\O)c3cccs3)nc2c1	34	-8	12	12
